The target in series [1] is T1, Amine oxidase [flavin-containing] B (Bos taurus, UniProt P56560).
T1 sequence (P56560 whole entry): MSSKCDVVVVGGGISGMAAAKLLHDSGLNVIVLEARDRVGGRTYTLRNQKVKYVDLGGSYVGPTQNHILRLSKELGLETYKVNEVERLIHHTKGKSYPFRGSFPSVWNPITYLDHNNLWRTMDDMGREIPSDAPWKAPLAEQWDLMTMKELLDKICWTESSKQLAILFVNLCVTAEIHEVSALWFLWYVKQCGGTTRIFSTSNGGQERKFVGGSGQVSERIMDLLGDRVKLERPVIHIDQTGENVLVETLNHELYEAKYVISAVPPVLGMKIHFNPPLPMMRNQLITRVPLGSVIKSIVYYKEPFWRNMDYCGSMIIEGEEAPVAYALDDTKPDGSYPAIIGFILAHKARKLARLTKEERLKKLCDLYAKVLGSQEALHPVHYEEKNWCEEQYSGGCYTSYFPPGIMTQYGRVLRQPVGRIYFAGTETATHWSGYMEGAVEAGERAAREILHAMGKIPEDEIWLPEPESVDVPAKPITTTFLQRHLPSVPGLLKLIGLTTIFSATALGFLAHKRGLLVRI
As to the kind of experiment: Inhibition of Monoamine oxidase-B from Bovine liver. The essentials:
(§1)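 Bovine liver MAO-B was added to inhibitor at various concentrations in 100 mM potassium phosphate, pH 7.40, with 2.0 mM β-mercaptoethanol or glutathione, at 25 °C. Aliquots taken over time were assayed with 0.5 mM cinnamylamine in 100 mM Tris, pH 9.0, and corrected against a no-inhibitor control. Ki and kinact came from Kitz–Wilson analysis.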

For series [2], the target named is T1, Amine oxidase [flavin-containing] B. As to the kind of experiment: Catalysis activity was calculated for Monoamine oxidase-B from Bovine liver. The note with it: cattle. The essentials: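 Purified bovine liver MAO-B, with the test amine as substrate. Km and kcat were obtained by following the rate of hydrogen peroxide formation.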
The target is the same in series [3]. Briefly: Inactivation kinetic constant Monoamine oxidase-B from Bovine liver. To be noted: cattle. A digest of the protocol:
as §1

The Ki is a measure of affinity in units of concentration, obtained from inhibition or displacement. High values mean weaker binding, low ones tighter binding. As a reminder, the kinact is the rate constant of inactivation at saturating inhibitor. For `CN(C)CCCc1ccccc1`, the Ki in series [1] was 0.38 mM. Further, the k cat in series [2] was 0.21 s⁻¹. In series [3], the kinact was 0.00717 s⁻¹.

In series [1], `CCCNCCc1ccccc1` registered a Ki of 4 mM. In addition, in series [3], the kinact is 0.0767 s⁻¹.

As for `CN(C)CCC(=O)c1ccccc1`, the Ki in series [1] is 0.35 mM. Besides, in series [3], the kinact is 0.0288 s⁻¹.

In turn, `CN(C)CCCCc1ccccc1` yielded a Ki in series [1] of 10 mM. For the same compound, the kinact in series [3] was 4.83e-05 s⁻¹.

Compound `CCCCCN(C)C` returned a Ki in series [1] of 2.1 mM. In series [3], the kinact worked out at 0.000267 s⁻¹.

Consider `CN(C)CCc1ccccc1`, for which the Ki in series [1] was 7.1 mM. Also, in series [2], the k cat was 1.4 s⁻¹. In addition, the inactivation rate constant (kinact) in series [3] was 0.128 s⁻¹.

Source of the values: ChEMBL document CHEMBL1127022, “Transformation of monoamine oxidase-B primary amine substrates into time-dependent inhibitors. Tertiary amine homologues of primary amine substrates” (J Med Chem, 1993).
